Screening results as filed in PubChem.
rCAG RNA binder: binds r(CAG) RNA repeats; r(CAG) RNA repeat, TO-PRO-1 dye displacement fluorescence; actives 1.3% (n = 370,000); inhibition, % at 3 µM; AID 651821;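 active means inhibition above the plate cutoff, the mean of all test compounds on that plate plus 3 SD, cut at about 35% in these data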;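 further: higher means more dye released from RNA so lower well fluorescence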
ABHD4 inh: inhibitors of mouse ABHD4; inhibition, % at 8.92 µM; purified mABHD4, FP-Rh probe fluorescence polarization; AID 720543; actives 0.54% (n = 370,000); Q8VD66;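 active means inhibition exceeding the mean over every tested compound plus 3 SD, cut at about 30% in these data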
Target sequence (Q8VD66 whole entry, looked up): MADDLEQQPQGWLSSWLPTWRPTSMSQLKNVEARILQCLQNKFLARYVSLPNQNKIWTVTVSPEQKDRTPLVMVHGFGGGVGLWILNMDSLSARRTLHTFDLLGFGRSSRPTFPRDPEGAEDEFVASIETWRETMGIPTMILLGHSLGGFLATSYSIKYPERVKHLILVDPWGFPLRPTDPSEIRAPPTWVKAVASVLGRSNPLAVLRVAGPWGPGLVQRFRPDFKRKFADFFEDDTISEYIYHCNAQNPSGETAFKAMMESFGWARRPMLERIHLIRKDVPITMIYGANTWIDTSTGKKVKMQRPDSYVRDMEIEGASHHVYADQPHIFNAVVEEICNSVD
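Assay system: mouse ABHD4 enzyme, wild type / Also added: fluorescent activity-based probe FP-Rh / Doses: single nominal dose of 8.92 µM, 0.89% DMSO final / Timing: 45 min compound pre-incubation plus 60 min probe step, 25 °C / Signal: FP readout, ex 525 nm / em 598 nm / Control set: S159A mutant/DMSO as 100%, compound-well median as 0%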
LEDGF integ inh: blocks HIV-1 LEDGF/p75-dependent DNA integration; TR-FRET IN-LEDGF/p75 DNA integration, Eu/Cy5; inhibition, % at 3.7 µM; actives 0.64% (n = 370,000);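 active means inhibition above the screen-wide mean plus 3 SD, cut at about 13% in these data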;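 further: signal is the Cy5 over europium emission ratio at 671 and 618 nm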
PRMT1 inh: PRMT1 (human) inhibition, primary screen; recombinant PRMT1, activity-based probe fluorescence polarization; actives 1.3% (n = 370,000); Q99873; inhibition, % at 2.79 µM;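 active means inhibition above about 21% made by adding two undisclosed values, limit read from the data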
DAGLB inhibitor: blocks human DAGLB lipase activity. Q8NCG7. actives 0.059% (n = 340,000). HEK293T DAGLB membrane lysate, EnzChek fluorogenic substrate. inhibition, % at 5.17 µM; in the data active means inhibition above about 34%
HTRA1 inh: HTRA1 (human) protease inhibition. Q92743. inhibition, % at 5.96 µM. recombinant HTRA1, FP-rhodamine activity-based probe, fluorescence polarization. actives 0.5% (n = 340,000); in the data active means inhibition above about 36%
PRMT1 inh conf: PRMT1 (human) inhibition, FP confirmation; AID 687036; shares compounds with PRMT1 inh; recombinant His-PRMT1, activity-based probe fluorescence polarization; actives 42% (n = 3,300); inhibition, % at 2.79 µM;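 active means mean inhibition across replicates above the hit cutoff derived for the earlier primary screen, cut at about 22% in these data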
Of the large screens only hits and unclear results are named; the others gave an inactive call (follow-up assays come after a bar, where shown); ! = not active in a repeat. The list is not random: actives were taken first. Their share in the collection is about 3.2%.

O=C1/C(=C/c2ccco2)CCc2ccccc21	none
Cc1ccc(NC(=O)/C=C\C(=O)NCC(=O)O)cc1C	PRMT1 inh 40 | PRMT1 inh conf inactive
O=C(O)C1CC=CCC1C(=O)Nc1ccccc1C(=O)N1CCN(c2ccc(F)cc2)CC1 (configuration not stated)	none
CC(=O)Nc1sc2c(c1-c1nc3ccccc3s1)CNC2	PRMT1 inh 27 (no result: rCAG RNA binder, DAGLB inhibitor, HTRA1 inh) | PRMT1 inh conf inactive
CC1=NN(c2ccccc2)C(=O)C1/C=C1/NC(=S)NC1=O (configuration not stated)	none (no result: DAGLB inhibitor, HTRA1 inh)
O=C1CC(Sc2ccc(Cl)cc2)C(=O)N1Cc1ccncc1 (configuration not stated)	none
CCOCCCNC(C(=O)Nc1ccc(OC)c(Cl)c1)c1ccccc1 (configuration not stated)	none
O=C(O)c1ccccc1SC1CC(=O)N(c2ccccc2)C1=O (configuration not stated)	PRMT1 inh 66.4 | PRMT1 inh conf 23.1
O=C(COC(=O)c1cnccn1)c1ccc([N+](=O)[O-])cc1	PRMT1 inh 47 | PRMT1 inh conf 60
C=CCNc1nc2ccccc2c(=O)[nH]1	none
COc1ccc(NC(=S)Nc2ccc3nc(C)c(C)nc3c2)cc1	none
CCOc1cc(C(=O)Nc2ccc(S(=O)(=O)NC3=NCCCCC3)cc2)cc(OCC)c1OCC	none
Cc1cc(C)n(CC(=O)NC2C(=O)N3C(C(=O)O)=C(CSc4nnc(C)s4)CSC23)n1 (configuration not stated)	PRMT1 inh 35 | PRMT1 inh conf inactive
COc1cc(O)sc1C=Nc1ccc(Cl)cc1Cl	none
Cc1cc(C2=NNC(=NC3CC3)SC2)c(C)n1-c1ccccc1	none
NS(=O)(=O)c1ccc(CCNC(=O)c2cc(-c3ccco3)nc3ccccc23)cc1	PRMT1 inh 51 | PRMT1 inh conf inactive
CCN(CC)C(=S)SSC(=S)N(CC)CC	PRMT1 inh 74 | PRMT1 inh conf 80
Cc1ccc(NC2=C(Cl)C(=O)OC2NC(=O)c2ccccc2)cc1 (configuration not stated)	none
Clc1cccc(Cc2c(-c3ccco3)nc3ccc(Br)cn23)c1	PRMT1 inh 34 (no result: DAGLB inhibitor, HTRA1 inh) | PRMT1 inh conf inactive
C#CCOCCOCCOCCNc1nc(N2CCN(C(=O)[C@H](CCC(=O)O)n3cc(C(N)[C@H](C)CC)nn3)CC2)nc(N2CCN(C(=O)[C@H](Cc3ccc(O)cc3)n3cc(C(N)[C@H](C)CC)nn3)CC2)n1 (some centres not stated)	none (no result: rCAG RNA binder, ABHD4 inh, LEDGF integ inh, PRMT1 inh)
O=C(N1CCN(Cc2ccccc2)CC1)C(Cl)(Cl)Cl	none
O=C(O)c1ccccc1C(=O)N(Cc1ccccc1)Cc1ccccc1	none
CN1C(=O)CSc2ccc(NC(=O)NCc3cccnc3)cc21	none
Cc1[nH]n(-c2ccccc2)c(=O)c1C=Nc1ccc(S(=O)(=O)N=C(N)N)cc1	none
COc1ccc(Cc2n[nH]c(=S)n2-c2ccc3c(c2)OCCO3)cc1	none
Cc1ccccc1CSCC1Nc2ccc(C(=O)NCCc3ccccc3)cc2NC1=O (configuration not stated)	PRMT1 inh 49 | PRMT1 inh conf 65
Cc1ccccc1N1C(=O)CC(Sc2nnc(-c3ccccc3)o2)C1=O (configuration not stated)	PRMT1 inh 83 | PRMT1 inh conf 68
COc1ccccc1NC(=O)CN1CCN(Cc2ccccc2)CC1	none
Cc1ccc2nc(-c3ccc(NC(=O)CSc4nnc(-c5ccccc5)n4Cc4ccco4)cc3)sc2c1	PRMT1 inh 25 (no result: DAGLB inhibitor, HTRA1 inh) | PRMT1 inh conf inactive
O=[N+]([O-])c1cnc2ccccc2c1Sc1ccccc1	PRMT1 inh 73.2 (no result: rCAG RNA binder, DAGLB inhibitor, HTRA1 inh) | PRMT1 inh conf 70.8
Oc1c(C=C2N=c3ccccc3=N2)sc(=S)n1-c1ccc(F)cc1	PRMT1 inh 41! | PRMT1 inh conf inactive
Nc1cc(Cc2ccccc2)ccc1O	none
Cc1cccc(NC(=O)c2cc(-c3ccco3)nc3ccccc23)n1	PRMT1 inh 35 | PRMT1 inh conf inactive
CCOC(=O)CCc1ccc(NC(=O)/C=C/c2ccc([N+](=O)[O-])o2)cc1	none
O=C(CSC1=Nc2ccccc2C2CC=NN12)Nc1ccc2c(c1)OCO2 (configuration not stated)	PRMT1 inh 40.9 | PRMT1 inh conf 27.6
C/C=C\C=C\C(=O)N1CC2(CC(c3cccc(NC(=O)COc4ccc(Cl)cc4)c3)=NO2)C[C@H]1C(N)=O (some centres not stated)	PRMT1 inh 63 | PRMT1 inh conf 22
CCOC(=O)c1cc(CC)sc1N1C(=O)CC(Sc2ccccc2C(=O)O)C1=O (configuration not stated)	PRMT1 inh 54.2 | PRMT1 inh conf 55.7
CCOC(=O)CNC(=O)C1Cc2ccccc2CN1S(=O)(=O)c1cccs1 (configuration not stated)	none
Cn1nnnc1SCC1=C(C(=O)O)N2C(=O)C(NC(=O)C3CC3c3ccccc3)C2SC1 (configuration not stated)	PRMT1 inh 28 | PRMT1 inh conf inactive
O=C(Nc1ccccc1)C1=C(c2ccccc2)S(=O)(=O)CCS1(=O)=O	PRMT1 inh 47 | PRMT1 inh conf 56
CCc1nnc(N2C(=O)c3ccccc3C2(O)c2ccccc2)s1 (configuration not stated)	none
NCCSC1CC(=O)N(Cc2ccc(F)cc2)C1=O (configuration not stated)	PRMT1 inh 27.1 | PRMT1 inh conf inactive
CCOC(=O)/C(C#N)=C\c1ccc(O)c(OC)c1	none
Cc1nc2ccccc2c(=O)n1CCc1ccccc1	none
CSc1nc(SCC(=O)NCc2ccco2)c2c3c(sc2n1)COC(C)(C)C3	PRMT1 inh 37.8 | PRMT1 inh conf inactive
COc1ccc(Br)cc1S(=O)(=O)NCc1ccccc1	none
CSc1nc(N(C)CCO)c2sc3nc(-c4ccco4)c4c(c3c2n1)CCC4	none (no result: rCAG RNA binder, ABHD4 inh, LEDGF integ inh, PRMT1 inh)
O=C(CSc1nc2c(c(C(F)(F)F)n1)CCc1ccccc1-2)NCc1ccco1	PRMT1 inh 26 | PRMT1 inh conf inactive
COC(=O)c1c(N2C(=O)CC(Sc3ccccc3C(=O)O)C2=O)sc(C)c1C (configuration not stated)	PRMT1 inh 64.3 | PRMT1 inh conf 51.3
CSc1nc(-c2ccco2)nn1C(=O)c1ccco1	none
O=[N+]([O-])c1c(Nc2ccccc2O)ccc2nonc12	none
CCOc1ncccc1C(=O)NCc1ccccc1Cl	none
COC(=O)COc1ccc2c(c1)O/C(=C\c1ccco1)C2=O	PRMT1 inh 31 | PRMT1 inh conf inactive
